Series [1] can be described thus: Selectivity index, ratio of NI50 for human HepG2/C3A cells to MIC50 for Mycobacterium tuberculosis H37Rv ATCC 27294. The series is classed as functional.
Series [2] is described as follows: Toxicity in recombinant Salmonella typhimurium TA104 expressing luxabcd genes under transcriptional control of constitutive pr1 promoter assessed as concentration required to reduce cell viability measured every 5 mins for 4 hrs by vitotox assay in presence of S9 fraction. The series is classed as organism-based. To be noted: salmonella enterica subsp. enterica serovar typhimurium; read-out: Activity. An outline of the steps:
(§1)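 Cytox strain TA104 pr1 (constitutive promoter driving lux), run alongside the genox strain. Grown in poor LB at 36 °C for 16 h, diluted 125-fold and shaken 1 h, then diluted 10-fold, with or without aroclor-rat S9. Luminescence read at 30 °C every 5 min over 4 h; a drop in light signal indicates reduced viability. Top concentration 10 µM.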

Series [3] has as its system Salmonella typhimurium. In words: Genotoxicity in recombinant Salmonella typhimurium TA104 expressing Vibrio fisheri luxabcd genes under transcriptional control of recN2-4 promoter assessed as concentration required to cause DNA damage measured every 5 mins for 4 hrs by vitotox assay in absence of S9 fraction. The settings on record: salmonella enterica subsp. enterica serovar typhimurium. Format: toxicity, organism-based. An outline of the steps:
(§2)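 VITOTOX genox strain TA104 recN2-4 (recN promoter driving lux). Grown 16 h at 36 °C in poor LB, diluted 125-fold and shaken 1 h, then diluted 10-fold; rat aroclor S9 added for +S9 runs. Incubated at 30 °C with light read every 5 min for 4 h. Signal/noise = exposed over unexposed light. Highest concentration tested 10 µM.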

Series [4] deals with Mycobacterium tuberculosis. In words: Antimycobacterial activity against Mycobacterium tuberculosis H37Rv ATCC 27294 assessed as growth inhibition at 1 uM after 6 days by luciferase reporter gene assay relative to control. The series is classed as functional. The settings on record: H37Rv ATCC 27294, 144 h, read-out: GI. The gist of the method: (§3)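 Luminescent M. tb H37Rv (hsp60-driven luciferase) in 7H9 + 10% FCS was seeded at 50 000 RLU/mL. Compounds were tested at 10, 1 and 0.1 µM from 10 mM DMSO stocks. After 6 days, luminescence was read with 1% n-decanal. Growth inhibition (%) was expressed against untreated culture, with triplicates.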

A short description of series [5]: Antimycobacterial activity against Mycobacterium avium subsp. avium ATCC 15769 assessed as growth inhibition after 6 days by luciferase reporter gene assay. The settings on record: ATCC 15769, 144 h. The series is classed as functional. The gist of the method:
(§4)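 Mycobacteria carrying the pSMT1 luciferase reporter plasmid. Compounds came from 10 mM DMSO stocks and were serially diluted in 7H9 + 10% FCS. Thawed bacteria were filtered, recovered 1 h at 37 °C, then added at 50 000 RLU/mL. After 6 days of culture, light was read for 10 s after adding 1% n-decanal. Triplicates were run, and MIC50 was the concentration giving 50% growth inhibition.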

The nature of series [6]: Cytotoxicity against human HepG2/C3A cells assessed as cell viability at 120 uM after 24 hrs by neutral red uptake assay relative to control. Format: cell-based. The settings on record: read-out: Activity. The gist of the method:
(§5)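 C3A cells grown in DMEM + 10% FCS, 40 000 cells/well, recovered overnight at 37 °C, 5% CO2. Exposed 24 h to serial dilutions in DMEM + 10% FCS from 18 mM DMSO stocks, DMSO limited to 1%. Neutral red added for 3 h, cells washed, dye extracted with ethanol/acetic acid (50%/1%), OD read at 540 nm with 620 nm reference. Viability expressed as % of untreated cells.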

Series [7] has as its system Mycobacterium tuberculosis. In words: Antimycobacterial activity against Mycobacterium tuberculosis H37Rv infected in mouse J774.A1 cells at 1 MOI assessed as intracellular bacterial growth inhibition at 0.1 uM after 1 hr by luciferase reporter gene assay relative to control. The series is classed as functional. The settings on record: J774.A1, 1 h, read-out: GI.
Series [8] has as its system Mycobacterium avium subsp. paratuberculosis. In words: Antimycobacterial activity against Mycobacterium avium subsp. paratuberculosis ATCC 19698 assessed as growth inhibition after 6 days by luciferase reporter gene assay. The series is classed as functional. To be noted: ATCC 19698, 144 h. An outline of the steps:
as §4

Series [9] relates to Mycobacterium tuberculosis. In words: Antimycobacterial activity against Mycobacterium tuberculosis H37Rv ATCC 27294 assessed as growth inhibition at 0.1 uM after 6 days by luciferase reporter gene assay relative to control. The series is classed as functional. The settings on record: H37Rv ATCC 27294, 144 h, read-out: GI. The gist of the method: as §3
The nature of series [10]: Cytotoxicity against human HepG2/C3A cells assessed as cell viability at 180 uM after 24 hrs by neutral red uptake assay relative to control. Format: cell-based. To be noted: read-out: Activity. The gist of the method:
as §5

Series [11] relates to Salmonella typhimurium. In words: Toxicity in recombinant Salmonella typhimurium TA104 expressing luxabcd genes under transcriptional control of constitutive pr1 promoter assessed as concentration required to reduce cell viability measured every 5 mins for 4 hrs by vitotox assay in absence of S9 fraction. Format: organism-based. The settings on record: salmonella enterica subsp. enterica serovar typhimurium. An outline of the steps: as §1

For series [12], the system named is Mycobacterium tuberculosis. In words: Antimycobacterial activity against Mycobacterium tuberculosis H37Rv ATCC 27294 assessed as growth inhibition at 10 uM after 6 days by luciferase reporter gene assay relative to control. The series is classed as functional. The settings on record: H37Rv ATCC 27294, 144 h, read-out: GI. The gist of the method:
as §3

The test system of series [13] is Salmonella typhimurium. In words: Genotoxicity in recombinant Salmonella typhimurium TA104 expressing Vibrio fisheri luxabcd genes under transcriptional control of recN2-4 promoter assessed as concentration required to cause DNA damage measured every 5 mins for 4 hrs by vitotox assay in presence of S9 fraction. Format: toxicity, organism-based. To be noted: salmonella enterica subsp. enterica serovar typhimurium, s9, 4 h. The gist of the method: as §2

Series [14] is described as follows: Cytotoxicity against human HepG2/C3A cells assessed as cell viability at 60 uM after 24 hrs by neutral red uptake assay relative to control. The series is classed as cell-based. The settings on record: read-out: Activity. The gist of the method: as §5
In series [15] the test system is Mycobacterium tuberculosis. In words: Antimycobacterial activity against Mycobacterium tuberculosis H37Rv infected in mouse J774.A1 cells at 1 MOI assessed as intracellular bacterial growth inhibition at 1 uM after 1 hr by luciferase reporter gene assay relative to control. The series is classed as functional. The settings on record: J774.A1, 1 h, read-out: GI.

In series [16] the test system is Mycobacterium tuberculosis. In words: Antimycobacterial activity against Mycobacterium tuberculosis H37Rv infected in mouse J774.A1 cells at 1 MOI assessed as intracellular bacterial growth inhibition at 10 uM after 1 hr by luciferase reporter gene assay relative to control. The series is classed as functional. To be noted: J774.A1, 1 h, read-out: GI.
Series [17] concerns Mycobacterium tuberculosis. In words: Antimycobacterial activity against Mycobacterium tuberculosis H37Rv ATCC 27294 assessed as growth inhibition after 6 days by luciferase reporter gene assay. To be noted: H37Rv ATCC 27294, 144 h. The series is classed as functional. An outline of the steps:
as §4

A further series deals with Mycobacterium ulcerans. In words: Antimycobacterial activity against Mycobacterium ulcerans 1615 assessed as growth inhibition after 6 days by luciferase reporter gene assay. The settings on record: Mycobacterium ulcerans, 1615, 144 h. Format: functional. The gist of the method: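 M. ulcerans 1615 carrying pSMT1 luciferase reporter plasmid, stock grown as surface pellicle on Sauton medium, cultured at 32 °C. Serial compound dilutions in 7H9 + 10% FCS from 10 mM DMSO stocks, tested in triplicate. Filtered bacteria added at 50 000 RLU/mL. After 6 days, wells collected and washed with PBS, 1% n-decanal in ethanol added, light read over 10 s. MIC50 = concentration giving 50% inhibition versus untreated.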

Values after ≈ are worked out from the molar mass of the structure shown.

`O=Cc1ccc(OCCCOc2ccc(C=O)cc2)cc1`: the “Selectivity Index” value in [1] is recorded as over 67.9. Besides, the MCC at 4 h in series [2] is over 10 µM. For the same compound, the Activity with Salmonella typhimurium [3], with Salmonella typhimurium [11] and with Salmonella typhimurium [13] was over 10 µM throughout. Further, the inhibition of growth at 1 µM in series [4] was found to be 35%. The MIC50 in series [5] was over 10 µM; in [8] it was over 10 µM; in [17], 2.65 µM (≈ 0.753 µg/mL); in the series on Mycobacterium ulcerans it was over 10 µM. Further, in series [6], the viability at 24 h, 120 µM worked out at 94.8%. In [7], the intracellular bacterial growth inhibition at 0.1 µM was -1.2%. The inhibition of growth at 0.1 µM in series [9] was under 10%. Further, the viability at 24 h, 180 µM in series [10] came out at 77.4%. The inhibition of growth at 10 µM in series [12] was found to be 84%. In series [14], the viability at 24 h, 60 µM was found to be 94.9%. Also, the percent inhibition of intracellular bacterial growth at 1 µM in [15] is 29.9%. Also, the intracellular bacterial growth inhibition at 10 µM in [16] is 42%.
Regarding `O=Cc1ccc(OCCCCCOc2ccc(C=O)cc2)cc1`, the “Selectivity Index” value in series [1] is listed as over 110.4. Further, in series [2], the MCC at 4 h was over 10 µM. Also, the Activity with Salmonella typhimurium [3], with Salmonella typhimurium [11] and with Salmonella typhimurium [13] was over 10 µM each time. In [4], the inhibition of growth at 1 µM is 39%. The MIC50 is 7.32 µM (≈ 2.29 µg/mL) in [5], 8.69 µM (≈ 2.71 µg/mL) in series [8], 1.63 µM (≈ 0.509 µg/mL) in series [17] and over 10 µM in the series with Mycobacterium ulcerans. For the same compound, the viability at 24 h, 120 µM in series [6] is 72.6%. Moreover, in series [7], the intracellular bacterial growth inhibition at 0.1 µM is 0.2%. Moreover, the inhibition of growth at 0.1 µM in series [9] was under 10%. For the same compound, the viability at 24 h, 180 µM in series [10] was 45.6%. For the same compound, the inhibition of growth at 10 µM in series [12] came out at 95%. Further, in series [14], the viability at 24 h, 60 µM came out at 90.4%. In addition, the percent inhibition of intracellular bacterial growth at 1 µM in [15] was 38.1%. Besides, the intracellular bacterial growth inhibition at 10 µM in series [16] stood at 46.8%.
Regarding `O=Cc1ccc(OCCOc2ccc(C=O)cc2)cc1`, the “Selectivity Index” value in series [1] is listed as over 80.7. Further, the MCC at 4 h in series [2] is over 10 µM. Further, the Activity in the series on Salmonella typhimurium [3], in the series with Salmonella typhimurium [11] and in the series on Salmonella typhimurium [13] was over 10 µM each time. The inhibition of growth at 1 µM in series [4] came to 41%. Further, the MIC50 was over 10 µM in [5], over 10 µM in series [8], 2.23 µM (≈ 0.603 µg/mL) in series [17] and over 10 µM in the series on Mycobacterium ulcerans. The viability at 24 h, 120 µM in series [6] came to 85%. The intracellular bacterial growth inhibition at 0.1 µM in series [7] is 0.3%. Further, the inhibition of growth at 0.1 µM in series [9] is under 10%. For the same compound, the viability at 24 h, 180 µM in series [10] was found to be 70.5%. Besides, the inhibition of growth at 10 µM in [12] was determined as 90%. The viability at 24 h, 60 µM in [14] stood at 93.6%. Also, the percent inhibition of intracellular bacterial growth at 1 µM in series [15] amounted to 32.6%. Besides, the intracellular bacterial growth inhibition at 10 µM in [16] is 39.2%.
On to `O=Cc1ccc(OCOc2ccc(C=O)cc2)cc1`, for which, in series [1], the “Selectivity Index” value is given as over 60. The MCC at 4 h in series [2] is over 10 µM. The Activity in the series on Salmonella typhimurium [3], in the series with Salmonella typhimurium [11] and in the series on Salmonella typhimurium [13] was over 10 µM throughout. In addition, the inhibition of growth at 1 µM in series [4] amounted to 30%. Also, the MIC50 in series [5] is over 10 µM; in [8], over 10 µM; in [17] it was 3 µM (≈ 0.769 µg/mL); in the series on Mycobacterium ulcerans, over 10 µM. Also, in series [6], the viability at 24 h, 120 µM was 91.6%. In [7], the intracellular bacterial growth inhibition at 0.1 µM was 1.6%. Also, in series [9], the inhibition of growth at 0.1 µM is under 10%. Further, the viability at 24 h, 180 µM in [10] worked out at 78.6%. Besides, in [12], the inhibition of growth at 10 µM stood at 85%. The viability at 24 h, 60 µM in series [14] came to 96.8%. Further, the percent inhibition of intracellular bacterial growth at 1 µM in series [15] came out at 35.2%. Moreover, in series [16], the intracellular bacterial growth inhibition at 10 µM is 41.3%.

These data come from ChEMBL document CHEMBL2380272, “Biological evaluation of bisbenzaldehydes against four Mycobacterium species” (Eur J Med Chem, 2013).
